# Test results from ChEMBL document CHEMBL2169872, “(S)-N-(2,5-Dimethylphenyl)-1-(quinoline-8-ylsulfonyl)pyrrolidine-2-carboxamide as a small molecule inhibitor probe for the study of respiratory syncytial virus infection” (J Med Chem, 2012).
# Experiments:
# [1] = test system: Respiratory syncytial virus; experiment: Antiviral activity against Respiratory syncytial virus Long infected in human Hep2 cells assessed as reduction in virus-induced cytopathogenicity by Cell Titer-Glo assay; type: functional, organism-based; details: HEp-2
# [2] = test system: HEp-2; experiment: Cytotoxicity against human Hep2 cells by Cell Titer-Glo assay; type: cell-based
# [3] = Selectivity index, ratio of CC50 for human Hep2 cells to EC50 for Respiratory syncytial virus Long infected in human Hep2 cells
# [4] = test system: Respiratory syncytial virus; experiment: Antiviral activity against Respiratory syncytial virus Long infected in human Hep2 cells assessed as log reduction in virus titer at 25 uM by virus plaque reduction assay; type: functional, HEp-2
# [5] = Aqueous solubility in PBS buffer; type: physicochemical
# [6] = Chemical stability in 50% PBS/50% acetonitrile solution assessed as unchanged parent compound remaining after 48 hrs; type: physicochemical; details: read-out: Stability
# [7] = test system: Respiratory syncytial virus; experiment: Antiviral activity against Respiratory syncytial virus Long infected in human Hep2 cells assessed as post infection time duration of protection against virus-induced cytopathogenicity by Cell Titer-Glo assay; type: functional, HEp-2
# Summary of the method: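 HEp-2 cells seeded at 10 000 cells/well, held 24 h at 37 °C, 5% CO2, then infected with hRSV Long at MOI 3.0 at time 0. Compound added at 25 μM final, in triplicate, at −1, 0, 1, 2, 3, 5, 7, 21 or 24 h pi. Incubated 6 days at 37 °C, 5% CO2. Read by Cell Titer-Glo luminescence after 30 min room-temperature equilibration and 10 min reagent incubation. Uninfected and infected untreated wells served as controls.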
# [8] = test system: Respiratory syncytial virus; experiment: Antiviral activity against Respiratory syncytial virus Long infected in human Hep2 cells assessed as protection against virus-induced cytopathogenicity by measuring cell viability at 24 hrs post infection by Cell Titer-Glo assay; type: functional, HEp-2
# Summary of the method: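 HEp-2 cells seeded at 10 000/well and held 24 h at 37 °C, 5% CO₂, then infected at time 0 with hRSV Long at MOI 3.0. Compound added at 25 μM final, in triplicate, at −1 to 24 h post-infection. After 6 days at 37 °C, plates were brought to room temperature and Cell Titer-Glo luminescence read after 10 min. Cell-only and virus-only controls were included.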
# [9] = test system: HEp-2; experiment: Cytotoxicity against uninfected human Hep2 cells assessed as cell viability at 25 uM measured after 144 hrs by Cell Titer-Glo assay; type: cell-based; details: hep-2, 144 h
# Summary of the method: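 Uninfected HEp-2 cells were given compound at 25 μM at time point 0. Viability was read by Cell Titer-Glo after 144 h.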
SMILES,EC50 [1],CC50 [2],further results
Cc1ccc(NC(=O)CN(C)S(=O)(=O)c2cccc3cccnc23)c(C)c1,> 50 µM,> 50 µM,
Cc1ccc(NC(=O)[C@H]2CCCN2S(=O)(=O)c2cccc3cccnc23)c(C)c1,> 50 µM,38.1 µM,selectivity ratio [3]: 0.8
Cc1ccc(NC(=O)[C@@H]2CCCN2S(=O)(=O)c2cccc3cccnc23)c(C)c1,2.7 µM,31.8 µM,selectivity ratio [3]: 11.8; FC [4]: 1
Cc1ccc(NC(=O)CNS(=O)(=O)c2cccc3cccnc23)c(C)c1,> 50 µM,> 50 µM,
Cc1ccc(NC(=O)C(C)NS(=O)(=O)c2cccc3cccnc23)c(C)c1 (configuration not stated),> 50 µM,> 50 µM,
Cc1ccccc1NC(=O)[C@@H]1CCCN1S(=O)(=O)c1cccc2cccnc12,23.8 µM,> 50 µM,
Cc1cccc(NC(=O)[C@@H]2CCCN2S(=O)(=O)c2cccc3cccnc23)c1,> 50 µM,25.5 µM,
Cc1ccc(NC(=O)[C@@H]2CCCN2S(=O)(=O)c2cccc3cccnc23)cc1,> 50 µM,31.7 µM,
O=C(Nc1ccccc1)[C@@H]1CCCN1S(=O)(=O)c1cccc2cccnc12,> 50 µM,35.6 µM,
CCc1ccccc1NC(=O)[C@@H]1CCCN1S(=O)(=O)c1cccc2cccnc12,21.2 µM,> 50 µM,
CC(C)c1ccccc1NC(=O)[C@@H]1CCCN1S(=O)(=O)c1cccc2cccnc12,17.6 µM,29.9 µM,
Cc1ccnc(C)c1NC(=O)[C@@H]1CCCN1S(=O)(=O)c1cccc2cccnc12,> 50 µM,> 50 µM,
Cc1cc(C)cc(NC(=O)[C@@H]2CCCN2S(=O)(=O)c2cccc3cccnc23)c1,> 50 µM,31.3 µM,
O=C(Nc1ccc(Cl)cc1Cl)[C@@H]1CCCN1S(=O)(=O)c1cccc2cccnc12,> 50 µM,> 50 µM,
Cc1ccc(C)c(NC(=O)[C@@H]2CCCN2S(=O)(=O)c2cccc3cccnc23)c1,2.3 µM,30.9 µM,FC [4]: 2; solubility [5]: 92.7 µg/mL; remaining at 48 h [6]: 95.4%; Time [7]: 1 h; Activity [8]: 26%
Cc1cccc(C)c1NC(=O)[C@@H]1CCCN1S(=O)(=O)c1cccc2cccnc12,> 50 µM,> 50 µM,
Cc1ccc(Cl)cc1NC(=O)[C@@H]1CCCN1S(=O)(=O)c1cccc2cccnc12,2.2 µM,10 µM,
Cc1ccc(C(F)(F)F)cc1NC(=O)[C@@H]1CCCN1S(=O)(=O)c1cccc2cccnc12,> 50 µM,4.8 µM,
COc1ccc(C)c(NC(=O)[C@@H]2CCCN2S(=O)(=O)c2cccc3cccnc23)c1,4.2 µM,44.2 µM,FC [4]: 1; Activity [9]: 88%
Cc1ccc(C(C)C)cc1NC(=O)[C@@H]1CCCN1S(=O)(=O)c1cccc2cccnc12,> 50 µM,9.7 µM,
Cc1ccc(C(C)(C)C)cc1NC(=O)[C@@H]1CCCN1S(=O)(=O)c1cccc2cccnc12,> 50 µM,6.5 µM,
Cc1ccc(Cl)c(NC(=O)[C@@H]2CCCN2S(=O)(=O)c2cccc3cccnc23)c1,> 50 µM,> 50 µM,
COc1ccc(C)cc1NC(=O)[C@@H]1CCCN1S(=O)(=O)c1cccc2cccnc12,> 50 µM,> 50 µM,
Cc1cc(NC(=O)[C@@H]2CCCN2S(=O)(=O)c2cccc3cccnc23)n(C(C)(C)C)n1,> 50 µM,> 50 µM,
Cc1ccc(NC(=O)C2CCCN2S(=O)(=O)c2cccc3cccnc23)c(C)c1 (racemic),5 µM,31.5 µM,selectivity ratio [3]: 6.3; FC [4]: 2.1
NC(=O)c1ncn([C@@H]2O[C@H](CO)[C@@H](O)[C@H]2O)n1 [RIBAVIRIN],28.4 µM,114 µM,FC [4]: 2.5; Activity [9]: 90%; Time [7]: 7 h
